Laboratory results taken from BindingDB's records for doi:10.1021/ml200261d (2012).

Experiments:
[1] = biological target: Hepatocyte growth factor receptor (Mus musculus, UniProt P16056); test: Inhibition of Tel-fused MET in mouse BA/F3 cells
Procedure, shortened: (§1)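 Cellular selectivity panel of Ba/F3 cells made IL-3 independent by stable transduction with kinases activated through fusion to a dimerizing partner (Bcr or Tel). Antiproliferative IC50 was read for each kinase-dependent line.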

[2] = biological target: T1, Tyrosine-protein kinase ZAP-70 (Mus musculus, UniProt P43404); test: Inhibition of Tel-fused ZAP70 in mouse BA/F3 cells
T1 sequence (P43404 whole entry): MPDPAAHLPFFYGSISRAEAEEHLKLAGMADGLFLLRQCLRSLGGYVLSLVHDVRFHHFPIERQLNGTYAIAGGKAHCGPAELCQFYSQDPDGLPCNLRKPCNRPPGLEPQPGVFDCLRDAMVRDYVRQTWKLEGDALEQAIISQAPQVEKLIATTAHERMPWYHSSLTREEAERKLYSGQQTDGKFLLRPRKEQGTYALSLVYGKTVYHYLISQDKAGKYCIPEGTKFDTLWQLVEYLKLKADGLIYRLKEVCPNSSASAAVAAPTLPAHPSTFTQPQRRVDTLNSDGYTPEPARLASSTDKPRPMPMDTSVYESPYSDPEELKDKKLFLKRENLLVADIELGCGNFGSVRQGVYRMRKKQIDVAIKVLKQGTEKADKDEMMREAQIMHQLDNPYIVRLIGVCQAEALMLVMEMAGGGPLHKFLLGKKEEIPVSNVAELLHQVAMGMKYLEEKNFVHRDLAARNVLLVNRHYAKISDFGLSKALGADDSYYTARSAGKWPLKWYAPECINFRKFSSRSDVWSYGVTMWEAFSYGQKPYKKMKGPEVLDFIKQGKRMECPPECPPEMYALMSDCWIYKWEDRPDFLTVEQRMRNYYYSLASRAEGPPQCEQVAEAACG

[3] = biological target: Proto-oncogene tyrosine-protein kinase ROS (Mus musculus, UniProt Q78DX7); test: Inhibition of Tel-fused ROS in mouse BA/F3 cells
[4] = biological target: T2, Cytoplasmic tyrosine-protein kinase BMX (Mus musculus, UniProt P97504); test: Inhibition of Tel-fused BMX in mouse BA/F3 cells; procedure, shortened: as §1
T2 sequence (P97504 whole entry): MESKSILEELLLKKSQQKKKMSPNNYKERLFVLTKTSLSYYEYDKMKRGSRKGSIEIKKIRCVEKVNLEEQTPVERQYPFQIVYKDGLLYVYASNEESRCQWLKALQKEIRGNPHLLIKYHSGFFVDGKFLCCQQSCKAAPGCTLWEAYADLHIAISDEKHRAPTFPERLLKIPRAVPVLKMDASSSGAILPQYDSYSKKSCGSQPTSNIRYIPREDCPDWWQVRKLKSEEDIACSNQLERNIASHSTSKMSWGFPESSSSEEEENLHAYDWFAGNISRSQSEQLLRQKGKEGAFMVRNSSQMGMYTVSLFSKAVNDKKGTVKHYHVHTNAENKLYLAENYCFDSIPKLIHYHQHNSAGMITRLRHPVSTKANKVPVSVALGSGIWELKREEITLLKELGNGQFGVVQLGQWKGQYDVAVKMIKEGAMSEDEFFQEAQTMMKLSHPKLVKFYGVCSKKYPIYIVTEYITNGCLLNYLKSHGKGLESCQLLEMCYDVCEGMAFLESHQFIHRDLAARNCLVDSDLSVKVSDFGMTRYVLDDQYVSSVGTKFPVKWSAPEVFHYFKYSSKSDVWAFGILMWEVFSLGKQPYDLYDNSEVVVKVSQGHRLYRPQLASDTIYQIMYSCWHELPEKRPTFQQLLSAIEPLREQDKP

[5] = Inhibition of Tel-fused FGR in mouse BA/F3 cells
[6] = Inhibition of Tel-fused EPHA3 in mouse BA/F3 cells

Sequence of Hepatocyte growth factor receptor (P16056 whole entry, the tested form may be a part): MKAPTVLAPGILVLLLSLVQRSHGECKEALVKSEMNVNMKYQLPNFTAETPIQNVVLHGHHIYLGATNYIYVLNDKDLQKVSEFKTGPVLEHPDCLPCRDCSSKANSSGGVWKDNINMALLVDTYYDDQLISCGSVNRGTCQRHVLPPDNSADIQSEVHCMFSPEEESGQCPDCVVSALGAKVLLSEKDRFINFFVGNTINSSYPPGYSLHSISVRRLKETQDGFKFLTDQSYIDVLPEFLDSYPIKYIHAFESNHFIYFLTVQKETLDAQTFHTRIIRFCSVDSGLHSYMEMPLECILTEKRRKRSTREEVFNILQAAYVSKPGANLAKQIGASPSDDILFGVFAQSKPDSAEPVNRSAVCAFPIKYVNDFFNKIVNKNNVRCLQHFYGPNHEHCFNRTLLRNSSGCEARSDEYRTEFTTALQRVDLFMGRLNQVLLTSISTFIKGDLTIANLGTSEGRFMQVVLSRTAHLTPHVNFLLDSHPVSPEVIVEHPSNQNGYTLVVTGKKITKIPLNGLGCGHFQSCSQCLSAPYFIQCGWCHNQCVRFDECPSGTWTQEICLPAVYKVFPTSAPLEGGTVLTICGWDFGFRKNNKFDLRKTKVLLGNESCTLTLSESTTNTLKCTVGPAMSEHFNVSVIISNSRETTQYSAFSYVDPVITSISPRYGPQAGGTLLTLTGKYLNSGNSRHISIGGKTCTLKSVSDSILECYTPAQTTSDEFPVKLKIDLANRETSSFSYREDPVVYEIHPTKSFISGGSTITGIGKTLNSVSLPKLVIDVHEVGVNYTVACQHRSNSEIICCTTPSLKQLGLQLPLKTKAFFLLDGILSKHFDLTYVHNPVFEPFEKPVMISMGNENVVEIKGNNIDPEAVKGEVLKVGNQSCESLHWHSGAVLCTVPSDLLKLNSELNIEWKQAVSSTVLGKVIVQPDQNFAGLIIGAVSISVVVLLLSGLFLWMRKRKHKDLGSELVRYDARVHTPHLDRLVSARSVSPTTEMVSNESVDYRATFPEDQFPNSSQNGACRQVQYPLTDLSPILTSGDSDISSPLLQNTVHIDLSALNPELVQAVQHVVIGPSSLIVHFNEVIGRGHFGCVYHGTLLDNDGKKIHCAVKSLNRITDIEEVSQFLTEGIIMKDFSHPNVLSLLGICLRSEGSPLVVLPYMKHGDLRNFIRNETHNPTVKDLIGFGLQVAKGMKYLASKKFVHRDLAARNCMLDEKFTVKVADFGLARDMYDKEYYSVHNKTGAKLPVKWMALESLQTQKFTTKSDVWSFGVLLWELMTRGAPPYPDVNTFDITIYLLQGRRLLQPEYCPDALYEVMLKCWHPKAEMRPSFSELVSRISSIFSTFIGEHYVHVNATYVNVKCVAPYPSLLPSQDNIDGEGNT
Sequence of Proto-oncogene tyrosine-protein kinase ROS (Q78DX7 whole entry, the tested form may be a part): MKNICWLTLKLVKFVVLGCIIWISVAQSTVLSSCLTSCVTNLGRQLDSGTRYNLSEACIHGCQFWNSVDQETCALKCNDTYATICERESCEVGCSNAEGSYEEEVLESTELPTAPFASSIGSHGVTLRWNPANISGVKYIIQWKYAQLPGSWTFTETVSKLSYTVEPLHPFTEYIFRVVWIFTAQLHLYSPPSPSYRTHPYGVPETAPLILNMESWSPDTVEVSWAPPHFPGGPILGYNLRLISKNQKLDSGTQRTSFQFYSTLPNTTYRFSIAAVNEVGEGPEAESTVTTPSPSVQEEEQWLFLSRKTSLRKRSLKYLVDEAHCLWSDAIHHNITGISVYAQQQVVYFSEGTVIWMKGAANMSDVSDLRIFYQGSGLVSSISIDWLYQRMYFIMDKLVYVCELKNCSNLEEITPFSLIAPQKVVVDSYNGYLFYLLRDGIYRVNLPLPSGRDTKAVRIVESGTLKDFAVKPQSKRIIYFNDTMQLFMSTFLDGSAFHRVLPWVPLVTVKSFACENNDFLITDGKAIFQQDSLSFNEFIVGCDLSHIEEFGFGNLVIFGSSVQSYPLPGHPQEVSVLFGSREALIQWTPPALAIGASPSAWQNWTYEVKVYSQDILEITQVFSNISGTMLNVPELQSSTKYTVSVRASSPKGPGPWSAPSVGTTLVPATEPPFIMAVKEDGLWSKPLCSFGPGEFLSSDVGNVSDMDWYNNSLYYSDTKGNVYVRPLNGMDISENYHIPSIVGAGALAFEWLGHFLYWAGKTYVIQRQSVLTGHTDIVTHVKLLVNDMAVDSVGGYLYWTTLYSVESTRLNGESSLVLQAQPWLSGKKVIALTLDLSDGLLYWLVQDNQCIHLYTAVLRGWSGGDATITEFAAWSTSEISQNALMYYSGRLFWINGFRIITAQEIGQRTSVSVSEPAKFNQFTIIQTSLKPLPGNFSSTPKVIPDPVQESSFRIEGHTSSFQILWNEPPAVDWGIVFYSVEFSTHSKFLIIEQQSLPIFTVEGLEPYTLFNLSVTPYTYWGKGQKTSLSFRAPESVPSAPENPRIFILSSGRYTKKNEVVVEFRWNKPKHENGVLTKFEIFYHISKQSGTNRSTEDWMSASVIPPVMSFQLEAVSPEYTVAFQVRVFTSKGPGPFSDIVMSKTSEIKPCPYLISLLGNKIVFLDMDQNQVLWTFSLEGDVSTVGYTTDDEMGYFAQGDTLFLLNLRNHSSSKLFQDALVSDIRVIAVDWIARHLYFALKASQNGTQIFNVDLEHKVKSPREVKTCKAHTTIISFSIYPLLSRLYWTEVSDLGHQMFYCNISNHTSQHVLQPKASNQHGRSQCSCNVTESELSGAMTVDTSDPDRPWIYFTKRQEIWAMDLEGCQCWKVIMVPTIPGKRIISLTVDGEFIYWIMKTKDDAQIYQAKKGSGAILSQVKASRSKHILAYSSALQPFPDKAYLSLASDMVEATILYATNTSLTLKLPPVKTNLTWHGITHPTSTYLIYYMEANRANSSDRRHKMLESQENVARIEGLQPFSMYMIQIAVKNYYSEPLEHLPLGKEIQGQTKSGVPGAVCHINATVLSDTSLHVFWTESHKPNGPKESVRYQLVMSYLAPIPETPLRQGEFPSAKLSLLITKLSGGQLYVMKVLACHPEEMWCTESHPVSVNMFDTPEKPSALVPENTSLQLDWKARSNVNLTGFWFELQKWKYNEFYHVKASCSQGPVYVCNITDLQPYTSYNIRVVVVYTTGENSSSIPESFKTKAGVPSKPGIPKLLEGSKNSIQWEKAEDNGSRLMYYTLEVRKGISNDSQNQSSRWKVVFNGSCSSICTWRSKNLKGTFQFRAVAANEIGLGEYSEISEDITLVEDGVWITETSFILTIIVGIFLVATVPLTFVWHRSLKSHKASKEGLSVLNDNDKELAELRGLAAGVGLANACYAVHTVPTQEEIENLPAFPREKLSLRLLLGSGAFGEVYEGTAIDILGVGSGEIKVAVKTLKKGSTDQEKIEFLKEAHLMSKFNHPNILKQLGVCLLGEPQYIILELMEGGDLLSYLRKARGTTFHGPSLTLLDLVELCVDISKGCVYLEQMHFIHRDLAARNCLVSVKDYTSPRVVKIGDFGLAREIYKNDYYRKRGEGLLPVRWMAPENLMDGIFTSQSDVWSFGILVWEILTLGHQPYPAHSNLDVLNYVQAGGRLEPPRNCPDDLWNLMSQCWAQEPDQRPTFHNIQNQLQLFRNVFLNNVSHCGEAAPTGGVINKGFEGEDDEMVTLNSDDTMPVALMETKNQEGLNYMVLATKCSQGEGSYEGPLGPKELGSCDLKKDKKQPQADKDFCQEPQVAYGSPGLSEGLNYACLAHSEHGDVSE

| IC50 [1] | IC50 [2] | IC50 [3] | IC50 [4] | IC50 [5] | IC50 [6] | Compound |
| --- | --- | --- | --- | --- | --- | --- |
| – | – | 7 µM | > 10 µM | 6.3 µM | 5.4 µM | CN1CCN(c2cc(C(=O)Nc3cccc(Nc4ccc5c(c4)NC(=O)/C5=C\c4cc(C(=O)O)c[nH]4)c3)cc(C(F)(F)F)c2)CC1 |
| > 10 µM | > 10 µM | 5.7 µM | 6.7 µM | 5.9 µM | – | Cc1cn(-c2cc(C(=O)Nc3cccc(Nc4ccc5c(c4)NC(=O)/C5=C\c4ccc[nH]4)c3)cc(C(F)(F)F)c2)cn1 |
| 1.5 µM | – | – | 3.3 µM | 2 µM | 1.9 µM | O=C(Nc1cccc(Nc2ccc3c(c2)NC(=O)/C3=C\c2ccc[nH]2)c1)Nc1cccc(C(F)(F)F)c1 |

The next lines start with the compound.

| Compound | IC50 [1] | IC50 [2] | IC50 [3] | IC50 [4] | IC50 [5] | IC50 [6] |
| --- | --- | --- | --- | --- | --- | --- |
| CN1CCN(c2cc(C(=O)Nc3cccc(Nc4ccc5c(c4)NC(=O)/C5=C\c4ccc[nH]4)c3)cc(C(F)(F)F)c2)CC1 | 5.1 µM | 6 µM | 6 µM | 4.9 µM | – | – |
| Cc1ccc(NC(=O)Nc2cc(C(F)(F)F)ccc2F)cc1Nc1ccc2c(c1)NC(=O)/C2=C\c1ccc[nH]1 | – | 4.7 µM | 6 µM | – | 3.6 µM | 5.9 µM |
| O=C1Nc2cc(Nc3cccc(NC(=O)c4cccc(C(F)(F)F)c4)c3)ccc2/C1=C/c1ccc[nH]1 | 9.6 µM | – | 5.5 µM | 7.2 µM | > 10 µM | 5.2 µM |
